Compounds with a hit are over-represented: about 1.7% of the library has one in this group of screens.
SKKanGAS inh: blocks kanamycin growth of S. pyogenes SKKanGAS strain; BacTiter-Glo, 6 h; inhibition, % at 7.5 µM; hit rate 1.3% among 300,000;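 active = mean replicate score, as percent of positive control median, at least 50; inconclusive = mean below 50 but one replicate at or above 50; inactive = mean and every replicate below 50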;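 note: strain carries kanamycin resistance gene driven by streptokinase promoter and grows in 40 µg/ml kanamycin; loss of luminescence reflects streptokinase promoter inhibition or plain growth inhibition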
PfHsp90 set2: growth inhibition of yeast expressing Plasmodium Hsp90; S. cerevisiae expressing PfHsp90, BacTiter-Glo ATP, 48 h; yeast lacking PDR1 and PDR3 efflux regulators; inhibition, % at 9.4 µM; hit rate 0.32% among 310,000; AID 504621;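 active = every replicate shows inhibition above about 80%, whatever the replicate mean, limit read from the data; inconclusive = mean inhibition reaches the set limit but some replicate falls short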
CSC inhib: cancer stem cell inhibition; cancer stem cell-like cells viability, luminescence; inhibition, % at 7.5 µM; hit rate 1.1% among 300,000; in the data active = inhibition above about 75%; inconclusive = no clear call, values can overlap the other calls; tested in HMLE shEcad cells
PglD inh: blocks C. jejuni PglD acetyltransferase activity; purified PglD enzyme, DTNB colorimetric CoA detection; inhibition, % at 12.5 µM; hit rate 0.098% among 360,000; AID 602405; in the data active = inhibition above about 16%, passing the limit was not always enough; inconclusive = no clear call, values can overlap the other calls
Rtt109 Vps75: inhibitors of Candida albicans Rtt109/Vps75 histone acetyltransferase; Q5AAJ8; purified Rtt109/Vps75, ThioGlo CoA-SH fluorescence, 4 h; inhibition, % at 34.9 µM; hit rate 0.16% among 330,000; AID 540336;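 active = inhibition of at least 50% in every replicate; inconclusive = best replicate reaches 50% inhibition but some replicates fall short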
Target sequence (Q5AAJ8 whole entry, looked up): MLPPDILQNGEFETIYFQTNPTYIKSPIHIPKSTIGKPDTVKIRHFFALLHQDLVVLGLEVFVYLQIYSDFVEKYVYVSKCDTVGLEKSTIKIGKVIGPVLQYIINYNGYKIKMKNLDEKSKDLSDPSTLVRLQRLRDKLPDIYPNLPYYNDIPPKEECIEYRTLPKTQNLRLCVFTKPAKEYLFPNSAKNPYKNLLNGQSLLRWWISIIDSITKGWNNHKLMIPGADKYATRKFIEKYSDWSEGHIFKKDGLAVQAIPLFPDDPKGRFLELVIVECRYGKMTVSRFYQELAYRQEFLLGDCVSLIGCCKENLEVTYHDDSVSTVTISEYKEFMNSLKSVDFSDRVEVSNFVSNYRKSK
FN deposition inh: fibronectin deposition inhibition; hit rate 0.086% among 350,000; AH1F fibroblasts, Alexa488-fibronectin deposition fluorescence, overnight; inhibition, % at 12.6 µM;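 active = mean inhibition across replicates of 30% or more, regardless of how many single replicates reach that level; inconclusive = mean under 30% yet at least half of replicates reach 30%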
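Schedule: 1 h cell adhesion before compound, then overnight fibronectin incubation; test system: AH1F fibroblast monolayer depositing Alexa488-labelled fibronectin into matrix; quantity: 10000 AH1F cells per well; probe or stimulus: fluorescent fibronectin at 24 nM final; signal: fluorescence, ex 485 nm, em 525 nm; evaluation: percent inhibition as loss of matrix-bound fibronectin fluorescence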
Numbers stand for hits.

`CCOC(=O)c1cnc(-n2nc(C)cc2C)nc1Nc1ccc(N(C)C)cc1` gave SKKanGAS inh 97, PfHsp90 set2 inactive, CSC inhib inactive, PglD inh inactive, Rtt109 Vps75 inactive and FN deposition inh inactive.
COc1ccccc1-c1cn(CC[C@@H]2CC[C@H](NC(=O)C3CCCC3)[C@H](CO)O2)nn1 was read as FN deposition inh inactive.
`C/C(=N\NC(=O)c1cc2ccccc2cc1O)c1ccccn1` gave SKKanGAS inh 101.9, PfHsp90 set2 92.3, CSC inhib inactive, PglD inh inactive, Rtt109 Vps75 inactive and FN deposition inh inactive.
`C[C@H](CO)N1C[C@H](C)[C@@H](CN(C)S(=O)(=O)c2ccc(F)cc2)Oc2ccc(NC(=O)Cn3cnnn3)cc2C1=O` gave PglD inh inactive.
`CS(=O)(=O)c1ncc(Cl)c(C(=O)Nc2ccc3ccccc3c2)n1` gave SKKanGAS inh inactive, PfHsp90 set2 inactive and FN deposition inh inactive.
For CN(C)C(=O)[C@H]1[C@H](CO)[C@H]2Cn3c(ccc(-c4ccccc4)c3=O)[C@H]2N1CCC(F)(F)F the results were PglD inh inactive and FN deposition inh inactive.
`CCc1ccccc1Nc1nn2c(=O)c3ccc(C(=O)NCc4ccccn4)cc3nc2s1` gave SKKanGAS inh inactive, PfHsp90 set2 inactive, CSC inhib 83, PglD inh inactive, Rtt109 Vps75 inactive and FN deposition inh inactive.
O=C(N/N=C/c1cc(Br)cc(Cl)c1O)c1ccc2c(c1)OCO2 was read as SKKanGAS inh 89, PfHsp90 set2 inactive, CSC inhib inactive, PglD inh inactive, Rtt109 Vps75 inactive and FN deposition inh inactive.
Screening C[C@H]1CN([C@@H](C)CO)S(=O)(=O)c2ccc(-c3ccccc3F)cc2O[C@H]1CN(C)Cc1cncnc1 returned PglD inh inactive.
Screening CCCCC(=O)NC(c1ccco1)c1cc(Cl)c2cccnc2c1O (stereo not drawn) returned SKKanGAS inh 51.7, PfHsp90 set2 105.3, CSC inhib 102.2, Rtt109 Vps75 inactive and FN deposition inh inactive.
Screening Cc1cc(C)c2c(-n3cccc3)c(C(=O)NNS(=O)(=O)c3ccc(Br)cc3)sc2n1 returned SKKanGAS inh 59, CSC inhib inactive, PglD inh inactive, Rtt109 Vps75 inconclusive and FN deposition inh inactive.
Screening CCOC(=O)C1CCN(C(=O)c2ccc3c(c2)NC(=O)/C(=C/c2ccccc2)S3)CC1 returned SKKanGAS inh inactive, PfHsp90 set2 inactive, CSC inhib inactive, PglD inh inactive, Rtt109 Vps75 inactive and FN deposition inh inactive.
`CCCNC(=O)N[C@@H]1CC[C@@H](CC(=O)NC2CCC2)O[C@@H]1CO` gave PglD inh inactive and FN deposition inh inactive.
O=C(N[C@H]1CC[C@H](CCn2cc(-c3ccc(F)cc3)nn2)O[C@H]1CO)c1cnccn1 was read as PglD inh inactive.
CCCCC(=O)NC(c1ccccc1)c1ccc2cccnc2c1O (stereo not drawn) was read as SKKanGAS inh inactive, PfHsp90 set2 114.8, CSC inhib 109.8, PglD inh inactive, Rtt109 Vps75 inactive and FN deposition inh inactive.
`COc1ccc(C(=O)CSc2ccc(-c3ccccc3)nn2)cc1` gave SKKanGAS inh inactive, PfHsp90 set2 inactive, CSC inhib inactive, PglD inh inactive, Rtt109 Vps75 inactive and FN deposition inh inactive.
COc1ccc(S(=O)(=O)N(C)C[C@H]2Oc3ccc(NS(=O)(=O)c4cccs4)cc3C(=O)N([C@@H](C)CO)C[C@H]2C)cc1 was read as PglD inh inactive.
For C[C@@H]1C=CC(=O)O[C@@H]1c1ccc(C(F)(F)F)cc1 the results were SKKanGAS inh inactive and CSC inhib 92.
Screening C[C@H](CO)N1C[C@H](C)[C@@H](CN(C)S(=O)(=O)c2ccc(Cl)cc2)OCc2cn(nn2)CCCC1=O returned PglD inh inactive and FN deposition inh inactive.
COc1cccc(/C=N/NC(=O)N/N=C/c2cccc(OC)c2O)c1O was read as SKKanGAS inh inactive, PfHsp90 set2 inactive, CSC inhib inactive, PglD inh inactive, Rtt109 Vps75 inactive and FN deposition inh inactive.
Screening Cc1onc(-c2ccccc2)c1C(=O)NC(=S)NNC(=O)c1ccc(O)cc1O returned SKKanGAS inh 80.1, PfHsp90 set2 inactive, CSC inhib inactive, Rtt109 Vps75 inactive and FN deposition inh inactive.
